Results as given in ChEMBL document CHEMBL3124805, “Anti-allodynic effect of 2-(aminomethyl)adamantane-1-carboxylic acid in a rat model of neuropathic pain: a mechanism dependent on CaV2.2 channel inhibition” (Bioorg Med Chem, 2014).
Activity calls are given as the source filed them.

Experiments:
[1] = system: HEK293; experiment: Inhibition of rabbit recombinant Cav2.2/rat recombinant Cavbeta3/Cavalpha2delta-1 expressed in HEK-293 cell assessed as decrease in current density at 500 uM at holding potential of -80 mV after 3 hrs by whole-cell patch clamp technique; type: cell-based
Method in brief: (§1)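 HEK-293 cells were transiently co-transfected (lipofection) with CaV subunit cDNAs plus a GFP plasmid. Cells were split at ~10% confluence 2 days later and GFP-positive cells recorded ~4 h after. Cells were preincubated 1–3 h in medium with 500 µM compound (water stock). Whole-cell Ba²⁺ currents were recorded at 22–24 °C with CsCl/EGTA/MgATP pipette solution, pH 7.1, P/4 leak subtraction, normalized to Cm, within 15 min of break-in. Pulses were 140 ms from Vh −80 mV. Student's t-test.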

[2] = system: HEK293; experiment: Inhibition of rabbit recombinant Cav2.2/rat recombinant Cavbeta3/Cavalpha2delta-1 expressed in HEK-293 cell assessed as decrease in inward current at 500 uM at voltages from -20 to +30 mV after 3 hrs by whole-cell patch clamp technique; type: cell-based; method in brief: as §1
[3] = system: HEK293; experiment: Inhibition of rabbit recombinant Cav2.2/rat recombinant Cavbeta3 expressed in HEK-293 cell assessed as current density at 500 uM after 3 hrs by whole-cell patch clamp technique; type: cell-based; method in brief: as §1
[4] = target: Cav1.3/Cav beta3/Cav alpha2delta complex (Rattus norvegicus) (UniProt P54290+P27732+P54287); experiment: Inhibition of rat recombinant Cav1.3/Cavbeta3/Cavalpha2delta-1 expressed in HEK-293 cell assessed as decrease in current density at 500 uM after 3 hrs by whole-cell patch clamp technique; type: cell-based; conditions: HEK293
Method in brief: (§2)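 Rat CaV1.3α1 (pcDNA6/His) was transiently co-transfected with β3, with or without α2δ-1, plus GFP into HEK-293 cells. Cells were incubated 3 h with 500 µM, then whole-cell Ba²⁺ current–voltage relationships were recorded at 22–24 °C, normalized to membrane capacitance. n = 9 with α2δ-1; n = 5–7 without.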

[5] = system: Rattus norvegicus; experiment: Anti-allodynic activity in Sprague-Dawley rat spinal nerve ligation-induced neuropathic pain model assessed as reversal of tactile allodynia at 10 to 300 ug administered intrathecally measured after 1 hr by von frey filament based paw withdrawal threshold method; type: functional, organism-based
Method in brief: (§3)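 Rats 140–160 g, 12/12 h light/dark, food and water ad libitum. Spinal nerve ligation under ketamine/xylazine (45:12 mg/kg i.p.). An intrathecal PE-10 catheter was placed to the lumbar level via the atlantooccipital membrane, followed by 5 d recovery. Rats with motor impairment were excluded. Bolus doses of 10–300 µg/rat were given to allodynic rats, against vehicle. 50% paw withdrawal threshold to von Frey filaments after 30–40 min acclimation on mesh.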

[6] = system: Rattus norvegicus; experiment: Anti-allodynic activity in Sprague-Dawley rat spinal nerve ligation-induced neuropathic pain model assessed as reversal of tactile allodynia at 10 to 300 ug administered intrathecally measured after 2 hrs by von frey filament based paw withdrawal threshold method; type: functional, organism-based; method in brief: as §3
[7] = target: Cav1.3/Cav beta3 complex (Rattus norvegicus) (UniProt P27732+P54287); experiment: Inhibition of rat recombinant Cav1.3/Cavbeta3 expressed in HEK-293 cell assessed as current density at 500 uM after 3 hrs by whole-cell patch clamp technique; type: cell-based; conditions: HEK293; method in brief: as §2
[8] = system: HEK293; experiment: Inhibition of rabbit recombinant Cav2.2/rat recombinant Cavbeta3/Cavalpha2delta-1 expressed in HEK-293 cell assessed as decrease in whole cell Ba2+ current at 500 uM at holding potential of -80 mV up to 3 hrs by whole-cell patch clamp technique; type: cell-based; method in brief: as §1
[9] = target: Voltage-dependent T-type calcium channel subunit alpha-1G (Homo sapiens) (UniProt O43497); experiment: Inhibition of human recombinant Cav3.1 expressed in HEK-293 cell assessed as current density at 500 uM after 3 hrs by whole cell patch clamp technique; type: cell-based; conditions: HEK293
Sequence of Voltage-dependent T-type calcium channel subunit alpha-1G (Homo sapiens) (O43497 whole entry): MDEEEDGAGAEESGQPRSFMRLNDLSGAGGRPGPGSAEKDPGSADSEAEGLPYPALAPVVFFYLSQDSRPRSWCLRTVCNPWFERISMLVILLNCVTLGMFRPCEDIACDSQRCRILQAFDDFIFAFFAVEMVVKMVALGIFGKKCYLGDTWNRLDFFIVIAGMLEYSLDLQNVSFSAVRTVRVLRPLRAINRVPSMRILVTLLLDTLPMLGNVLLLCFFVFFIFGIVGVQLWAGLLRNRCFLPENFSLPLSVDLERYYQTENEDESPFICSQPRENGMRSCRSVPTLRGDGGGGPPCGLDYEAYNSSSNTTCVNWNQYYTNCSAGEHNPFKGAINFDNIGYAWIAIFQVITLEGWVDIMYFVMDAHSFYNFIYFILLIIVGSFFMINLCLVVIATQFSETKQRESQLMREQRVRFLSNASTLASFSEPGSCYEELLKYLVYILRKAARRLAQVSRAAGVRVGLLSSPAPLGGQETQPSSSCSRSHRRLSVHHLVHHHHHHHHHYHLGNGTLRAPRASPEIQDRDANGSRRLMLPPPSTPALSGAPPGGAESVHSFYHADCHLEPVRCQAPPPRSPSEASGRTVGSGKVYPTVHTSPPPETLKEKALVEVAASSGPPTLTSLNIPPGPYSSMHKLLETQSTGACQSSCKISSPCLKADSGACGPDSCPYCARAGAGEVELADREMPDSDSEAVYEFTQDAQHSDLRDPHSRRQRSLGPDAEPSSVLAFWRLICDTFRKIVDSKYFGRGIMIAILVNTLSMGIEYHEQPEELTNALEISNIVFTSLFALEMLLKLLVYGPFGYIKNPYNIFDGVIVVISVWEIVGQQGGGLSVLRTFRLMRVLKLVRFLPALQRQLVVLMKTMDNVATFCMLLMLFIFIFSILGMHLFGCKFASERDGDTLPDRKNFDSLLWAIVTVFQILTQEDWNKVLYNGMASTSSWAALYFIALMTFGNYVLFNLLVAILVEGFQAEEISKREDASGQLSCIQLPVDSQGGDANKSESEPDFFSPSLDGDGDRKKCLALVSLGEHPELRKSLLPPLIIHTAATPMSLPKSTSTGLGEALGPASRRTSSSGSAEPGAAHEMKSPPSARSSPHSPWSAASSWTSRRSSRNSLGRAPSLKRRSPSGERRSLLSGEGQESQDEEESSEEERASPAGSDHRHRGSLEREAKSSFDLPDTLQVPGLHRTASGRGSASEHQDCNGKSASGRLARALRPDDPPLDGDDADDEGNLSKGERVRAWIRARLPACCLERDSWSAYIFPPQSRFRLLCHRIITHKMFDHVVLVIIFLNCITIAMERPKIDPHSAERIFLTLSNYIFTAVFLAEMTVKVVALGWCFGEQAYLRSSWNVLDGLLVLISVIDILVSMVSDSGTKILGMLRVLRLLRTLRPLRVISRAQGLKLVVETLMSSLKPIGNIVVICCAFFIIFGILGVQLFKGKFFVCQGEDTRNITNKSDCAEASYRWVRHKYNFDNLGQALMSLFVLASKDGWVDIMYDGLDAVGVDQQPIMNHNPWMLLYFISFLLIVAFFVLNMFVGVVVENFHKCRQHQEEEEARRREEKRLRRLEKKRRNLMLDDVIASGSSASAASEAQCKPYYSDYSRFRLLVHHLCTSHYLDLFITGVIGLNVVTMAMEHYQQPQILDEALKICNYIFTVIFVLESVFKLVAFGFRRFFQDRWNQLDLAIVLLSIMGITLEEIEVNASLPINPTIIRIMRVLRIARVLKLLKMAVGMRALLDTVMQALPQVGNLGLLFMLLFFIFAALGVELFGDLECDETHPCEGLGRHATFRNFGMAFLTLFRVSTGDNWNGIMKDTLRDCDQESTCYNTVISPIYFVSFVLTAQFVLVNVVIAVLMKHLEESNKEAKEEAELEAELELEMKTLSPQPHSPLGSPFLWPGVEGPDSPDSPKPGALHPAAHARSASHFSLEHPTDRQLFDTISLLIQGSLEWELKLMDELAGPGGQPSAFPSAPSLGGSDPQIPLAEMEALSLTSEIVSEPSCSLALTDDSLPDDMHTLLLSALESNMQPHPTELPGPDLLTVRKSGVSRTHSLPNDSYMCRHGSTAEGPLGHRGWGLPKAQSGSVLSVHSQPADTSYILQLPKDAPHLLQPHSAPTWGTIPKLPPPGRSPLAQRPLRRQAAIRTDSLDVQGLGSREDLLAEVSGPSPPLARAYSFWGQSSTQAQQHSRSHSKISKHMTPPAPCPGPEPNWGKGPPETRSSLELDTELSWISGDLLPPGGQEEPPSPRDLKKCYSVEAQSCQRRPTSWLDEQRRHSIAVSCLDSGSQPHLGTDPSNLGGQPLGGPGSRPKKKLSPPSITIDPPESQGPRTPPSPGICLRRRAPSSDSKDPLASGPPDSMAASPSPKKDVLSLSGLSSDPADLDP
Method in brief: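 HEK-293 cells stably expressing CaV3.1a (no auxiliary subunits) were re-seeded on poly-L-lysine coverslips and recorded ~4 h later. Cells were incubated 3 h with 500 µM. Whole-cell current–voltage relationships were recorded at 22–24 °C, normalized to Cm; n = 5–6.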

[10] = species: Rattus norvegicus; experiment: Toxicity in Sprague-Dawley rat spinal nerve ligation-induced neuropathic pain model assessed as reduction of stepping at 10 to 300 ug, it; type: organism-based; conditions: in vivo, icv_or_intrathecal
[11] = system: Rattus norvegicus; experiment: Anti-allodynic activity in Sprague-Dawley rat spinal nerve ligation-induced neuropathic pain model assessed as tactile allodynia at 10 to 300 ug administered intrathecally measured after 4 hrs by von frey filament based paw withdrawal threshold method; type: functional, organism-based; method in brief: as §3
[12] = species: Rattus norvegicus; experiment: Toxicity in Sprague-Dawley rat spinal nerve ligation-induced neuropathic pain model assessed as reduction of corneal and pinna reflexes at 10 to 300 ug, it; type: organism-based, Cornea; conditions: in vivo, icv_or_intrathecal
[13] = system: HEK293; experiment: Inhibition of rabbit recombinant Cav2.2/rat recombinant Cavbeta3/Cavalpha2delta-1 expressed in HEK-293 cell assessed as hyperpolarizing shift in half-inactivation potential at 500 uM after 3 hrs by whole cell patch clamp technique; type: cell-based; conditions: in the assay text read “depolarizing” for “hyperpolarizing”
Method in brief: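 Transiently transfected CaV2.2α1/β3/α2δ-1 HEK-293 cells were treated 3 h with 500 µM in culture medium. Whole-cell recording at 22–24 °C. 2 s prepulses of various amplitudes from Vh −80 mV, then test pulses to +20 mV. Steady-state inactivation was fitted with a Boltzmann equation to give V½ and slope; n = 4–6.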

[14] = species: Rattus norvegicus; experiment: Toxicity in Sprague-Dawley rat spinal nerve ligation-induced neuropathic pain model assessed as reduction of righting at 10 to 300 ug, it; type: organism-based; conditions: in vivo, icv_or_intrathecal
[15] = system: HEK293; experiment: Inhibition of rabbit recombinant Cav2.2/rat recombinant Cavbeta3/Cavalpha2delta-1 expressed in HEK-293 cell assessed as inhibition of channel current at 500 uM by whole-cell patch clamp technique; type: cell-based; method in brief: as §1
[16] = system: HEK293; experiment: Inhibition of rabbit recombinant Cav2.2/rat recombinant Cavbeta3/Cavalpha2delta-1 expressed in HEK-293 cell assessed as current density at 500 uM at holding potential of -80 mV after 1 to 2 hrs by whole-cell patch clamp technique; type: cell-based; method in brief: as §1

Cl.NCC1C2CC3CC(C2)CC1(C(=O)O)C3 (stereo unspecified)
Non-toxic: Activity [10] | Activity [12] | Activity [14]
inactive: inhibition [3] | inhibition [7] | inhibition [9] | Activity [11] | inhibition [16]
30%: inhibition [15]
active: inhibition [1] | inhibition [2] | inhibition [4] | Activity [5] | Activity [6] | inhibition [8] | inhibition [13]
